# Assay outcomes as filed in PubChem.
# A selection: hits, their analogues and other compounds. The true share with any hit is near 3.5%.
# RGS4 pot = RGS4 potentiation or activation. hit rate 0.92% among 310,000. B-score at 10 µM. HEK293 M3R/inducible RGS4, carbachol calcium flux Fluo4; stronger effect = lower value;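 active = B-score of the integrated calcium signal more than 4 SD below the library mean, with starting fluorescence not abnormally high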;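 also: negative B-score means reduced calcium response which marks RGS4 activation or potentiation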
#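 test system = M3R-expressing HEK293 line, RGS4 induced by doxycycline | probe or stimulus = carbachol at ECmax as muscarinic agonist stimulus | timing = dye loading 30 min 37 °C, buffer rest 30 min RT | signal = calcium dye Fluo4 fluorescence | evaluation = B score from integrated fluorescence ratio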
# MrgX1 PAM = allosterically activates human MrgX1 receptor signaling | B-score at 10 µM | AID 588675 | hit rate 0.63% among 310,000 | Q96LB2 | MrgX1-HEK293, Fluo-4 calcium flux, FDSS; stronger effect = higher value;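 active = plate-corrected calcium response at least 3 library SD above typical, normal starting fluorescence, not activating the receptor alone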;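 also: compound read alongside a low EC10 to EC30 dose of BAM8-22 agonist; peak minus trough fluorescence over baseline measured at the second addition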
# Target sequence (Q96LB2 whole entry, looked up): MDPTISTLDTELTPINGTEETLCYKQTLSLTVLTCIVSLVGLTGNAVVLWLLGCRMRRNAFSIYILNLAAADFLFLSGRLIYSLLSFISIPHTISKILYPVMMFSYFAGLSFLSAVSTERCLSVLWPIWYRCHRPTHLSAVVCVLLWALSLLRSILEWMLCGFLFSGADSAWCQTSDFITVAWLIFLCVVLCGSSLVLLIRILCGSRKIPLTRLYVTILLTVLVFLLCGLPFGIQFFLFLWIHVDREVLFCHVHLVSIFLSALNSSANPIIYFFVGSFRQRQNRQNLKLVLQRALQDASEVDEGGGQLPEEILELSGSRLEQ
# RGS4 inh = human RGS4 inhibition; hit rate 0.45% among 310,000; B-score at 10 µM; AID 463165; HEK293 M3R/RGS4 inducible, Fluo-4 calcium flux; stronger effect = higher value; triggered by carbachol at its EC20;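 active = B-score, a plate-corrected calcium signal, over three deviations above library mean, with baseline fluorescence within five deviations of library mean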;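 also: RGS4 expression induced by doxycycline in cells with stable M3 receptor; B-score is computed from the integrated fluorescence ratio over baseline after carbachol; higher B-score means a larger calcium signal and so more RGS4 inhibition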
# Target sequence (P49798 whole entry, looked up): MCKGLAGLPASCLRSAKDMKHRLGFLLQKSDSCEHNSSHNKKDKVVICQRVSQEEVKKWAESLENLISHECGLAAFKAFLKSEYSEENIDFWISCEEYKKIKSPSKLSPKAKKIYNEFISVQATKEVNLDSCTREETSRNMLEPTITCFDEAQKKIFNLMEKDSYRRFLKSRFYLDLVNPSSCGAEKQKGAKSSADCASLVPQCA
# MrgX1 antagonist = antagonists of human MrgX1 receptor; hit rate 1.3% among 310,000; AID 588676; MRGX1-HEK293 calcium flux, Fluo-4, BAM8-22 antagonism; stronger effect = lower value; Q96LB2; B-score at 10 µM;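 active = calcium-response B-score plate-corrected more than 3 library SD below zero, starting fluorescence within 5 deviations, no agonist response on first addition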;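 also: peak minus trough fluorescence over baseline after final BAM8-22 challenge near maximal dose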
# MrgX1 ag = activates human MrgX1 receptor signaling; Q96LB2; MrgX1-HEK293 cells, Fluo-4 calcium fluorescence, agonist mode; stronger effect = higher value; B-score at 10 µM; hit rate 0.44% among 310,000; AID 588627;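 active = calcium response B-score plate-corrected fluorescence ratio at least 3 library SD, with starting fluorescence B-score inside 5 SD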
#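 Assay system: stable human MrgX1 HEK293 cell line. Quantity: 15,000 cells per well. Schedule: cells plated overnight, dye loaded 0.5 h 37 °C, 0.5 h room temperature. Detection: Fluo-4 NW calcium-flux fluorescence, kinetic read. Read-out basis: peak-minus-minimum fluorescence over baseline, converted to B scores. Control set: positive and negative control wells on each plate.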
# RGS4 act valid = confirmation of RGS4 activators; HEK293 M3R/RGS4 inducible, carbachol calcium flux Fluo4; inhibition, % at 10 µM; hit rate 89% among 1,100; shares compounds with RGS4 pot;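 active = inhibition above 3 SD of the buffer control wells, cut at about 41% in these data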;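 also: signal is the integrated peak-minus-minimum Fluo4 fluorescence over baseline ratio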
# RGS4 act ctr = activity in cells without induced RGS4 expression | shares compounds with RGS4 pot | HEK293 M3R non-induced RGS4, Fluo4 calcium flux; after carbachol challenge at its EC90 | inhibition, % at 10 µM | hit rate 82% among 1,100 | AID 602283;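 active = inhibition exceeding 3 SD of buffer-only control wells, cut at about 26% in these data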;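 also: percent drop in integrated peak-minus-baseline over baseline Fluo4 ratio after carbachol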
# * = called active by the depositor; i = inactive; x = no result given.
SMILES,RGS4 pot,MrgX1 PAM,RGS4 inh,MrgX1 antagonist,MrgX1 ag,RGS4 act valid,RGS4 act ctr
Cc1noc(C)c1S(=O)(=O)N(CC(=O)NCc1ccc2c(c1)OCO2)c1ccc(C(C)C)cc1,-8.3*,i,i,i,i,0,0
O=C(O)c1ccc2nc3c(nc2c1)-c1ccccc1C3=O,-11*,i,i,i,i,0,0
O=C1c2cccc3c([N+](=O)[O-])ccc(c23)C(=O)N1c1ccc(Cl)cn1,i,i,i,i,i,x,x
COc1ccc(OC)c(NC(=O)c2cc(-c3cc(C)c(C)cc3O)n[nH]2)c1,i,i,i,i,i,x,x
CC(NS(=O)(=O)OCC(Cl)(Cl)Cl)c1ccc(C(C)(C)C)cc1 (configuration not stated),-8*,i,i,i,i,91*,94*
CC(CN1CCCCC1)OC(=O)C(C)(c1ccccc1)c1ccccc1 (configuration not stated),-7.9*,i,i,i,i,90*,54*
Cc1cc(C)cc(NC(N)=S)c1,i,i,i,i,i,x,x
Cc1ccc(/C=C/S(=O)(=O)Nc2ccc(C)cc2)cc1,-9.8*,i,i,i,i,90*,44*
Clc1ccc(-c2nnc(Sc3nc4ccccc4o3)c3ccccc23)cc1,i,i,i,i,i,x,x
O=C(Nc1cccnc1)c1cc(-c2ccc(Br)cc2)nc2ccccc12,-13*,i,i,i,i,92*,76*
COC(=O)c1c(NC(=O)COC(=O)c2ccc(Cl)cc2[N+](=O)[O-])sc2c1CCCCC2,i,i,i,i,i,x,x
CCOc1ccc(Br)cc1CC(=O)O,i,i,i,i,i,x,x
COc1ccc(-c2cc(C(=O)N3CCCCC3)c3ccccc3n2)cc1OC,i,i,i,i,i,x,x
CC(C)(C#CC(O)(c1ccccc1)c1ccccc1)N1CCCC1,-8.9*,i,i,i,i,92*,87*
Cc1cc(C)c(C#N)c(SCC(O)COc2ccc(Br)cc2)n1 (configuration not stated),-13*,i,i,i,i,94*,94*
CC(C)c1nc(N2CCN(C(=O)c3ccccc3)CC2)c(C#N)c2c1COC(C)(C)C2,-8.8*,i,i,i,i,45*,84*
CC(NC(=O)c1cn(C(C)c2ccccc2F)nn1)c1ccncc1 (configuration not stated),i,i,i,i,i,x,x
Cc1ccc(OCC(=O)Nc2ccc(S(=O)(=O)N3CCOCC3)cc2)c(Br)c1,i,i,i,i,i,x,x
COc1ccc(N(C(=O)c2ccccc2)S(=O)(=O)c2cccs2)cc1,i,i,i,i,i,x,x
CCN(CC)CCOC(=O)C1(c2ccccc2)CCCC1,-9.1*,i,i,i,i,94*,93*
CC(C)c1ccc(OCC(=O)NC(C)c2ccccc2)cc1 (configuration not stated),i,i,i,i,i,x,x
CCn1c2ccccc2c2cc(/C=N/n3c(-c4cc(C)[nH]n4)n[nH]c3=S)ccc21,-7.8*,i,i,i,i,70*,42*
COc1cccc(CN(C)C(=O)c2cc(-c3ccc(OC)c(OC)c3)nc3ccccc23)c1,-9.8*,i,i,i,i,66*,28*
COc1ccc(-c2nc(-c3ccc(O)cc3O)cs2)cc1OC,-11*,x,i,x,x,78*,51*
Cc1nc(C(C)NC(=O)CCc2nnc(CCCc3ccccc3)o2)c(C)s1 (configuration not stated),i,i,i,i,i,x,x
SMILES,RGS4 pot,MrgX1 PAM,RGS4 inh,MrgX1 antagonist,MrgX1 ag,RGS4 act valid,RGS4 act ctr
C/C(=N\NC(=O)C1CC1)c1ccc(Cl)c(Cl)c1,i,i,i,i,i,x,x
COc1cc(-c2ncc3ccccn23)cc(OC)c1OC,i,i,i,i,i,x,x
CCNCc1ccc(OCc2cccs2)c(OCC)c1,-8.9*,i,i,i,i,62*,0
COC(=O)c1cc(=O)n(CCc2ccccc2F)c(=Nc2ccc(F)c(Cl)c2)s1,i,i,i,i,i,x,x
Cc1ccc(N(CC(=O)N/N=C/c2cc(C)n(-c3ccccc3C)c2C)S(C)(=O)=O)cc1,i,i,i,i,i,x,x
Cc1cccc(-c2nsc(SCC(=O)NCC3CCCO3)n2)c1 (configuration not stated),i,i,i,i,i,x,x
O=C(O)CC(c1ccc(F)cc1F)N1Cc2ccccc2C1=O (configuration not stated),i,i,i,i,i,x,x
COc1cccc(C(=O)Nc2cccc(-c3nnc(-c4ccccc4)o3)c2)c1,-11*,i,i,i,i,76*,37*
COCCCNC(=S)N1CCN(c2nc(-c3ccc(F)cc3)cs2)CC1,i,i,i,i,i,x,x
CCOc1ccc(CN(C)c2nc(-c3cccnc3)nc3ccccc23)cc1OC,-9.2*,i,i,i,i,76*,43*
O=C1C=C(N2CCCCCC2)C(=O)N1c1ccc(Cl)cc1,-7*,i,i,i,i,x,x
Cc1nn(-c2ccccc2)c(C)c1NC(=O)COC(=O)c1ccc(O)cc1O,-10*,i,i,i,i,52*,0
CN1CCN(C2=Cc3cc(Cl)ccc3Sc3cc(F)ccc32)CC1,-8*,i,i,i,i,92*,91*
O=C(Nc1cccc(S(=O)(=O)N2CCCCC2)c1)c1ccc2ncsc2c1,i,i,i,i,i,x,x
CCc1nnc(NC(=O)CCN2C(=O)C3CCCCC3C2=O)s1 (configuration not stated),i,i,i,i,i,x,x
CCCC(=Nc1ccc(N)cc1)C1=C(O)C(C(=O)OC)C(C)(C)CC1=O (configuration not stated),i,i,i,i,i,x,x
COc1ccc(-c2csc3ncnc(N4CCN(Cc5ccccc5)CC4)c23)cc1,-7.7*,i,i,i,i,0,0
CC1CCN(CCCOc2ccc(OCc3ccccc3)cc2)CC1,-10*,i,i,i,i,92*,78*
CN1/C(=C\C(=O)Nc2ccc(Br)cc2)C(C)(C)c2ccccc21,-9.2*,i,i,i,i,92*,96*
